JMJD2C inh = blocks human GASC-1 demethylase activity. Q9H3R0. GST-JMJD2C(1-420) H3K9me3 demethylation, DELFIA europium. inhibition, % at 2.35 µM. 0.069% of 330,000 active. AID 2099;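 active = more than half of a compound's replicate wells show inhibition beyond 50%, single wells judged on their own value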;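 note: signal counts dimethyl H3K9 product captured on neutravidin plate; 0% = median of DMSO wells and 100% = 0.3 times that DMSO median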
ADAM10 inh = inhibits human ADAM10 | recombinant ADAM10, EDANS/DABCYL FRET peptide cleavage, 3 h | 0.62% of 370,000 active | inhibition, % at 7 µM | AID 720582;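 active = inhibition above a per-campaign cutoff equal to the mean of compounds falling between control-based bounds plus 3 SD, cut at about 20% in these data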;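 note: 0% = DMSO wells while the 100% control is not disclosed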
NR2E3 ag-1 = agonists of human NR2E3 nuclear receptor; Q9Y5X4; CHO-S Gal4-NCOR/VP16-NR2E3 two-hybrid, luciferase; inhibition of corepressor binding, % at 3.98 µM; 0.35% of 360,000 active;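 active = inhibition above the mean of all tested compounds plus 3 SD, cut at about 70% in these data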;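 note: 0% = DMSO with NR2E3 transfected cells and 100% = cells lacking NR2E3 construct; higher means lower luciferase signal from less NR2E3 corepressor binding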
Target sequence (Q9Y5X4 whole entry, looked up, the tested form may be a part): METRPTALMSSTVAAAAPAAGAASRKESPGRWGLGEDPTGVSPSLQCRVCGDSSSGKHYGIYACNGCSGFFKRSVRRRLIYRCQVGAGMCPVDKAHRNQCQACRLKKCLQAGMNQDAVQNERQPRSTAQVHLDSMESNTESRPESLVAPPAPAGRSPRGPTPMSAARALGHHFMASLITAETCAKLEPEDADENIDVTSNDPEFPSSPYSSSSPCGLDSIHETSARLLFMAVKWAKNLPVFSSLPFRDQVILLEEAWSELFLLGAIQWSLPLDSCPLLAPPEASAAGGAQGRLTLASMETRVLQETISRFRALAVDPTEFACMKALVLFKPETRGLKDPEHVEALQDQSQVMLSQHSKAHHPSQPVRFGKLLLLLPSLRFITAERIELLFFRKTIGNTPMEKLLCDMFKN
ADAM17 inh = inhibitors of human ADAM17. P78536. recombinant ADAM17, EDANS/DABCYL FRET peptide cleavage. inhibition, % at 6.95 µM. 0.83% of 370,000 active;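 active = inhibition above the mean of compounds lying between control limits plus 3 SD, set per campaign, cut at about 8.5% in these data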;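 note: 0% = DMSO-only wells as the low control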
KLK7 zymogen act = proKLK7 (human) activation, primary screen; purified proKLK7, EDANS-DABCYL substrate fluorescence; 100% is mature enzyme control, 0% vehicle; AID 652039; P49862; activation, % at 7 µM; 0.9% of 370,000 active;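 active = activation above the mean of all tested compounds plus 3 SD, computed per campaign excluding outliers beyond control limits, cut at about 13% in these data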
NR2E3 ag-2 = activates human photoreceptor nuclear receptor NR2E3 | GST-NR2E3/biotin-RetCOR TR-FRET, 1536-well | inhibition of corepressor binding, % at 4.78 µM | 0.12% of 320,000 active | AID 2300;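 active = percent inhibition above the cutoff of mean plus 3 SD of all tested compounds, set per screening campaign, cut at about 20% in these data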;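 note: 0% = DMSO wells and 100% = biotin wells as full block of FRET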
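Material: NR2E3–RetCOR corepressor complex | Quantity: 1.35 nM GST-tagged NR2E3 final | Schedule: 5 h at 4 °C | Replication: Singlicate compound wells | Reagent: RetCOR corepressor, biotinylated, 7 nM | Controls: Biotin wells as high control, 0.6% DMSO wells as low control | Signal: TR-FRET, Eu(K)-anti-GST donor, streptavidin-D2 acceptor, ex 340, em 617/671 nm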
ADAM10 ctr = counter-screen for ADAM17 exosite inhibitors: inhibitors of human ADAM10; shares compounds with ADAM17 inh; 47% of 2,900 active; inhibition, % at 6.95 µM; recombinant ADAM10, EDANS/DABCYL FRET peptide cleavage, 3 h;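 active = mean inhibition over the triplicate runs exceeds the activity threshold set in the earlier primary screen, cut at about 20% in these data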;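 note: 0% = DMSO wells and 100% = marimastat wells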
ADAM17 confirm = human ADAM17 inhibition, confirmation | shares compounds with ADAM17 inh | recombinant ADAM17, EDANS/DABCYL QFRET peptide cleavage | inhibition, % at 6.95 µM | 65% of 2,900 active | AID 743257;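 active = mean inhibition across replicates above the hit cutoff set in the primary screen, cut at about 8.5% in these data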;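 note: 0% = DMSO wells and 100% = marimastat wells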
Numbers without * were called inactive; i = inactive; . = not tested or not shown. Only some compounds are listed: those with a hit (about 2.5% of all), similar ones and a draw of the others.

SMILES	JMJD2C inh	ADAM10 inh	NR2E3 ag-1	ADAM17 inh	KLK7 zymogen act	NR2E3 ag-2	ADAM10 ctr	ADAM17 confirm
O=C(COc1cccc([N+](=O)[O-])c1)NN1C(=O)c2ccccc2C1=O	-1	-6	-17	-5	0	6	.	.
CN(c1ccc(OCc2ccc([N+](=O)[O-])cc2)cc1)S(=O)(=O)c1ccccc1	3	15	-3	9.3*	-1	-1	17	13*
CCCCn1c(N)c(N(CC(C)C)C(=O)c2ccc(OCc3c(C)noc3C)cc2)c(=O)[nH]c1=O	68	-9	-25	-6	0	-1	.	.
CCOc1ccc(NC(=O)Cn2cc(C(C)=O)c3ccccc32)cc1	5	0	-9	-3	0	0	.	.
O=c1[nH]cnc2c1ncn2C1OC(CO)C(O)C1O (stereo not drawn)	.	6	28	-2	0	.	.	.
COc1ccc(-c2ccc(N3C(c4ccsc4)=Cc4ccc(F)cc4C3c3c[nH]c4ccccc34)cc2)cc1 (stereo not drawn)	.	14	-47	3	-1	.	.	.
OCCCn1c(C2CCCN2c2nc(-c3ccc(Cl)cc3)cs2)nc2cc(Cl)c(Cl)cc21 (stereo not drawn)	15	19	-15	9.1*	-1	-3	27*	12*
OC(c1ccccc1)c1ncc(-c2ccc(C(F)(F)F)cc2)[nH]1 (stereo not drawn)	.	5	-73	2	0	.	.	.
COc1ccccc1N1CCN(c2nc(N)c(C#N)c(CC#N)c2C#N)CC1	12	12	-20	20*	-1	4	10	11*
CC(C)NC(=O)[C@H](CSCc1ccccc1)N1Cc2ccccc2C1=O	-4	-6	-29	-3	-1	5	.	.
CC(CCc1ccccc1)NC(=O)C(Cc1ccccc1)NS(=O)(=O)c1cccs1 (stereo not drawn)	5	3	-28	9.8*	0	3	21*	9.3*
O=C(Nc1cccc(Cl)c1)OCCOc1ccccc1	-9	9	-73	5	0	.	.	.
COc1ccc(/C=N/NC(N)=S)cc1OC(=O)c1ccccc1	-3	-1	-24	9.1*	0	0	10	8
Cc1cc(NC(=O)CSc2[nH]c(=O)cc(C(F)(F)F)c2C#N)no1	-2	-12	7	-2	1	1	.	.
CCOc1ccc(CCN2C(=S)N([C@@H](Cc3ccc(O)cc3)CN3CCC[C@@H]3CN3C(=S)NC[C@@H]3Cc3ccccc3)C[C@@H]2Cc2ccc(O)cc2)cc1	.	19	7	12*	-1	.	17	8.8*
CCc1nc2ccc(C(=O)NCC3CCCCC3)cn2c1N(C)Cc1ccc(OC)cc1	.	-2	-8	3	-2	.	.	.
COc1ccc(C2/C=C\CN(C(=O)c3ccccc3)[C@H](Cc3ccccc3)C(=O)N2Cc2ccc(F)cc2)cc1 (stereo partly drawn)	-21	13	-4	11*	0	-4	21*	11*
Cc1cccc(Nc2nc(N)c([N+](=O)[O-])c(N3CC(C)CC(C)C3)n2)c1 (stereo not drawn)	-1	20*	2	9.4*	0	-5	31*	17*
COc1ccc(Nc2oc(COc3ccc(OC)cc3)nc2C#N)cc1	2	14	-20	9.1*	0	3	13	6
CCOC(=O)c1ccc(S(=O)(=O)Nc2cc(C(C)(C)C)no2)cc1	i	-4	2	-3	0	-1	.	.
Cc1c(C(=O)NC(=S)Nc2ccc(NC(=O)c3cccs3)cc2)cccc1[N+](=O)[O-]	5	18	-10	12*	0	3	29*	20*
C[C@@H](NC(=O)c1nc[nH]c1C(=O)N[C@@H](Cc1ccccc1)C(=O)OCc1ccccc1)c1ccccc1	41	15	-4	12*	-1	3	30*	17*

High-throughput results deposited in PubChem BioAssay by several laboratories.
